Measurements: ChEMBL document CHEMBL4699494, “Design, synthesis and evaluation of novel indirubin-based N-hydroxybenzamides, N-hydroxypropenamides and N-hydroxyheptanamides as histone deacetylase inhibitors and antitumor agents” (Bioorg Med Chem Lett, 2020)
Structures can show the parent of a compound that is named as a salt. The source made the active and inactive calls. No cut-off for these calls is given here.

What was measured:
[1] = test system: SW-620; test: Induction of apoptosis in human SW620 cells assessed as early apoptotic cells by flow cytometry; assay type: functional, cell-based
[2] = test system: PC-3; test: Cytotoxicity against human PC3 cells by colorimetric method; assay type: functional, cell-based
[3] = test system: NCI-H23; test: Cytotoxicity against human NCI-H23 cells by colorimetric method; assay type: functional, cell-based
[4] = test system: SW-620; test: Cytotoxicity against human SW620 cells by colorimetric method; assay type: functional, cell-based
[5] = biological target: T1, Protein deacetylase HDAC6 (Homo sapiens, UniProt Q9UBN7); test: Inhibition of HDAC6 (unknown origin)
T1 sequence (Q9UBN7 whole entry): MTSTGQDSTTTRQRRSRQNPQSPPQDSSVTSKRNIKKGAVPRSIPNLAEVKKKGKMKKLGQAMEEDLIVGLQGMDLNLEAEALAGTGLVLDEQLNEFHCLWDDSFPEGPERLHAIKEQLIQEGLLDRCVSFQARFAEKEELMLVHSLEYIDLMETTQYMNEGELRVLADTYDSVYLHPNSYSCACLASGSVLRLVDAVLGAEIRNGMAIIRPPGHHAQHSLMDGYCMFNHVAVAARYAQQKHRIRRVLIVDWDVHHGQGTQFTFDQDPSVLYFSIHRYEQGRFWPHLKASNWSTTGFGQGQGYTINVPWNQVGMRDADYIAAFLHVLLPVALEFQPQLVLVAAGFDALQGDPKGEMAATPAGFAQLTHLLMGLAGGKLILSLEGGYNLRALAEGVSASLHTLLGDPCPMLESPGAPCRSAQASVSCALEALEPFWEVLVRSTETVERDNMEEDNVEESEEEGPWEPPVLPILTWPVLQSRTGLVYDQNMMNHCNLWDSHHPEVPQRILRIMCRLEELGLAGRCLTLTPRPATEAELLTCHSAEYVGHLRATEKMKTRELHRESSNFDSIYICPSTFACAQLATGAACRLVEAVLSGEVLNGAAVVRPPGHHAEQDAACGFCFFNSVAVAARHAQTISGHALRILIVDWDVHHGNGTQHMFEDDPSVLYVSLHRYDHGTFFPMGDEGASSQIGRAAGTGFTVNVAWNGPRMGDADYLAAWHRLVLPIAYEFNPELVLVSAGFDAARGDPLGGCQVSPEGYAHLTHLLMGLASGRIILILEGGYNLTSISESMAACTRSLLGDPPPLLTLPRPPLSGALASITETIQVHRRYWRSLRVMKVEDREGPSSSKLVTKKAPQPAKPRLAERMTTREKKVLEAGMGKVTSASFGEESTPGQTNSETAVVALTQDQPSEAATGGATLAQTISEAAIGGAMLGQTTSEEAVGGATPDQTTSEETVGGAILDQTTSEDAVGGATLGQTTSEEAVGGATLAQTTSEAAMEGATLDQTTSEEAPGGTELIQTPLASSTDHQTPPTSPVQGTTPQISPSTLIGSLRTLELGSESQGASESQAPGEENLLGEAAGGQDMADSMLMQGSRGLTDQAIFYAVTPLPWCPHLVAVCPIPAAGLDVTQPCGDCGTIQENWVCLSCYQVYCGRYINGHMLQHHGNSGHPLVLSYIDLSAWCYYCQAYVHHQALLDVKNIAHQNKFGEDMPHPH

[6] = biological target: Histone deacetylase 2 (Homo sapiens, UniProt Q92769); test: Inhibition of HDAC2 (unknown origin)
[7] = test system: NCI-H23; test: Potency index, ratio of adriamycin IC50 to compound IC50 for human NCI-H23 cells by colorimetric method; assay type: functional
Outline: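 Growth inhibition of cancer cells read by a colorimetric method with slight modifications. IC50 is the concentration giving 50% reduction in cell growth, computed by the Probits method and averaged over three independent experiments. The index is the reference drug's IC50 divided by the compound's IC50 in the same cell line.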

[8] = biological target: Histone deacetylase; test: Inhibition of HDAC in human HeLa nuclear extract using fluoroscence-labeled acetylated peptide as substrate by fluorometric assay; assay type: subcellular, Nucleus
[9] = organism: Homo sapiens; test: Selectivity index, ratio of IC50 for HDAC2 (unknown origin) to IC50 for HDAC6 (unknown origin)
[10] = test system: SW-620; test: Induction of cell cycle arrest in human SW-620 cells assessed as accumulation at G0/G1 phase by flow cytometry; assay type: functional, cell-based
[11] = test system: SW-620; test: Induction of cell cycle arrest in human SW-620 cells assessed as accumulation at S phase by flow cytometry; assay type: functional, cell-based

Chain of Histone deacetylase 2 (Q92769 whole entry): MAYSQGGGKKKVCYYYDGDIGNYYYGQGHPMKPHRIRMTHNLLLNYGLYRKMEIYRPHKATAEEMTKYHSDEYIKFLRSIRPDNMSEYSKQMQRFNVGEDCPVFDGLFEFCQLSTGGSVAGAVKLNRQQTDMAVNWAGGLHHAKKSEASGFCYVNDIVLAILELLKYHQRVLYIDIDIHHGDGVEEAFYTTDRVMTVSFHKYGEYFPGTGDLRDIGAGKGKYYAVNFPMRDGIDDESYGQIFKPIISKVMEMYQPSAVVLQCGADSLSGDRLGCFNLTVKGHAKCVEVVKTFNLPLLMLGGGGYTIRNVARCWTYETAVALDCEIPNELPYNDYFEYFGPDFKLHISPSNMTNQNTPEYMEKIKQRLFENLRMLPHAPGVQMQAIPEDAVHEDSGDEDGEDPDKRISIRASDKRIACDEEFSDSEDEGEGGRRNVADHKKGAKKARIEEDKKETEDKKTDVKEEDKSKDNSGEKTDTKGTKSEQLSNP

| Structure (SMILES) | Activity [1] | IC50 [2] [nM] | IC50 [3] [nM] | IC50 [4] [nM] | IC50 [5] [nM] | IC50 [6] [nM] | Ratio IC50 [7] | IC50 [8] [µM] | Ratio IC50 [9] | Activity [10] | Activity [11] |
| --- | --- | --- | --- | --- | --- | --- | --- | --- | --- | --- | --- |
| O=C(CCCCCCC(=O)Nc1ccccc1)NO | Active |  |  |  |  |  |  |  |  |  |  |
| O=C1Nc2ccccc2/C1=C1/Nc2ccccc2/C1=N\O |  | 15800 | 11200 | 13500 |  |  |  |  |  |  |  |
| O=C(NO)c1ccc(CN2C(=O)/C(=C3\Nc4ccccc4\C3=N/O)c3ccccc32)cc1 |  | 60 | 70 | 70 | 7 | 205 | <=10 | 0.195 | 29 | Active |  |
| COc1cccc2c1C(=O)c1c(O)c3c(c(O)c1C2=O)C[C@@](O)(C(=O)CO)C[C@@H]3O[C@H]1C[C@H](N)[C@H](O)[C@H](C)O1 [DOXORUBICIN HYDROCHLORIDE] |  | 90 | 90 | 90 |  |  |  |  |  |  |  |
| O=C(NO)c1ccc(CN2C(=O)/C(=C3\Nc4ccccc4\C3=N/O)c3cc(Br)ccc32)cc1 |  | 50 | 7 | 70 | 24 | 75 | <=10 | 0.039 |  |  |  |
| O=C(NO)c1ccc(CN2C(=O)/C(=C3\Nc4ccccc4\C3=N/O)c3cc(F)ccc32)cc1 |  | 50 | 30 | 20 | 43 | 194 | <=10 | 0.218 | 4.5 |  |  |
| O=C(/C=C/c1ccc(CN2C(=O)/C(=C3\Nc4ccccc4\C3=N/O)c3cc(F)ccc32)cc1)NO |  | 50 | 8 | 50 |  |  | <=10 | 0.422 |  |  |  |
| O=C(/C=C/c1ccc(CN2C(=O)/C(=C3\Nc4ccccc4\C3=N/O)c3cc(Cl)ccc32)cc1)NO |  | 60 | 7 | 80 |  |  | <=10 | 0.318 |  |  |  |
| O=C(CCCCCCN1C(=O)/C(=C2\Nc3ccccc3\C2=N/O)c2cc(F)ccc21)NO |  | 12 | 8 | 80 |  |  | <=10 | 0.014 |  |  |  |
| O=C(CCCCCCN1C(=O)/C(=C2\Nc3ccccc3\C2=N/O)c2cccc(Cl)c21)NO |  | 30 | 50 | 90 |  |  | <=10 | 0.007 |  |  |  |
| O=C(/C=C/c1ccc(CN2C(=O)/C(=C3\Nc4ccccc4\C3=N/O)c3cc(Br)ccc32)cc1)NO |  | 90 | 9 | 60 |  |  | <=10 | 0.183 |  |  |  |
| COc1ccc2c(c1)/C(=C1/Nc3ccccc3/C1=N\O)C(=O)N2Cc1ccc(C(=O)NO)cc1 |  | 30 | 90 | 40 | 30 | 31 | <=10 | 0.025 |  |  |  |
| Cc1ccc2c(c1)/C(=C1/Nc3ccccc3/C1=N\O)C(=O)N2Cc1ccc(/C=C/C(=O)NO)cc1 |  | 60 | 10 | 50 |  |  | <=10 | 0.02 |  |  |  |
| Cc1ccc2c(c1)/C(=C1/Nc3ccccc3/C1=N\O)C(=O)N2CCCCCCC(=O)NO |  | 80 | 10 | 50 |  |  | <=10 | 0.018 |  |  |  |
| O=C(CCCCCCN1C(=O)/C(=C2\Nc3ccccc3\C2=N/O)c2ccccc21)NO | Active | 50 | 90 | 90 |  |  | <=10 | 0.022 |  |  |  |
| COc1ccc2c(c1)/C(=C1/Nc3ccccc3/C1=N\O)C(=O)N2Cc1ccc(/C=C/C(=O)NO)cc1 |  | 30 | 50 | 40 |  |  | <=10 | 0.005 |  |  |  |
| O=C(NO)c1ccc(CN2C(=O)/C(=C3\Nc4ccccc4\C3=N/O)c3cccc(Cl)c32)cc1 |  | 60 | 60 | 90 | 49 | 88 | <=10 | 0.071 |  |  |  |
| O=C(NO)c1ccc(CN2C(=O)/C(=C3\Nc4ccccc4\C3=N/O)c3cc(Cl)ccc32)cc1 |  | 50 | 50 | 60 | 16 | 187 | <=10 | 0.174 | 11.7 |  |  |
| O=C(CCCCCCN1C(=O)/C(=C2\Nc3ccccc3\C2=N/O)c2cc(Br)ccc21)NO |  | 30 | 9 | 90 |  |  | <=10 | 0.004 |  |  |  |
| O=C(/C=C/c1ccc(CN2C(=O)/C(=C3\Nc4ccccc4\C3=N/O)c3cccc(Cl)c32)cc1)NO |  | 90 | 50 | 60 |  |  | <=10 | 0.604 |  |  |  |
| COc1ccc2c(c1)/C(=C1/Nc3ccccc3/C1=N\O)C(=O)N2CCCCCCC(=O)NO |  | 50 | 70 | 30 |  |  | <=10 | 0.021 |  |  |  |
| O=C(CCCCCCN1C(=O)/C(=C2\Nc3ccccc3\C2=N/O)c2cc(Cl)ccc21)NO |  | 90 | 30 | 60 |  |  | <=10 | 0.003 |  |  |  |
| Cc1ccc2c(c1)/C(=C1/Nc3ccccc3/C1=N\O)C(=O)N2Cc1ccc(C(=O)NO)cc1 |  | 90 | 10 | 30 | 20 | 21 | <=10 | 0.005 |  |  |  |
| O=C(/C=C/c1ccc(CN2C(=O)/C(=C3\Nc4ccccc4\C3=N/O)c3ccccc32)cc1)NO | Active | 50 | 9 | 50 |  |  | <=10 | 0.095 |  | Active | Active |
